Data from ChEMBL document CHEMBL1123648, “Synthesis, chemical reactivity, and antileukemic activity of 5-substituted 6,7-bis(hydroxymethyl)pyrrolo[1,2-c]thiazole biscarbamates and the corresponding sulfoxides and sulfones” (1987).

Columns and labels:
P388 [1] = assay: Log cell population relative to cell population at the beginning of treatment compared to control group C at a dose of 25 mg/kg; type: functional, Mus musculus
[2] = Antileukemic activity against Murine P388 lymphocytic leukemia, body weight difference of the test animals compared to control group C animals at a dose of 100 mg/kg; type: functional, Mus musculus; set-up: unit not given here
Method in brief: (§1)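 CD2F1 mice implanted intraperitoneally with ascitic fluid carrying ca. 1×10^6 P388 cells, under the NCI protocol. Dosing was intraperitoneal, starting 24 h after inoculation, then every 24 h for five doses in total. The body weight difference of treated mice is taken against untreated controls. Toxicity day survivors are the mice alive at day five out of those tested.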

[3] = Percent increase in life span of test animals compared to untreated tumor-bearing control group C animals at a dose of 50 mg/kg; type: functional; settings: Mus musculus
[4] = Toxicity day survivors expressed as number of animals that survived to day five/ number of test animals under control group C at a dose of 100 mg/kg; 6 survived out of 6; type: functional, Mus musculus
[5] = Antileukemic activity against Murine P388 lymphocytic leukemia, body weight difference of the test animals compared to control group C animals at a dose of 200 mg/kg; type: functional, Mus musculus; method in brief: as §1
[6] = Percent increase in life span of test animals compared to untreated tumor-bearing control group C animals at a dose of 25 mg/kg; type: functional; settings: Mus musculus
[7] = Toxicity day survivors expressed as number of animals that survived to day five/ number of test animals under control group C at a dose of 200 mg/kg; 6 survived out of 6; type: functional, Mus musculus
[8] = Antileukemic activity against Murine P388 lymphocytic leukemia, body weight difference of the test animals compared to control group C animals at a dose of 50 mg/kg; type: functional, Mus musculus; set-up: unit not given here; method in brief: as §1
[9] = Toxicity day survivors expressed as number of animals that survived to day five/ number of test animals under control group C at a dose of 50 mg/kg; 6 survived out of 6; type: functional, Mus musculus
[10] = Antileukemic activity against Murine P388 lymphocytic leukemia, body weight difference of the test animals compared to control group C animals at a dose of 25 mg/kg; type: functional, Mus musculus; method in brief: as §1
P388 [11] = assay: Log cell population relative to cell population at the beginning of treatment compared to control group C at a dose of 50 mg/kg; type: functional, Mus musculus
[12] = Toxicity day survivors expressed as number of animals that survived to day five/ number of test animals under control group C at a dose of 25 mg/kg; 6 survived out of 6; type: functional, Mus musculus
[13] = Toxicity day survivors expressed as number of animals that survived to day five/ number of test animals under control group B at a dose of 50 mg/kg; 5 survived out of 6; type: functional, Mus musculus
[14] = Percent increase in life span of test animals compared to untreated tumor-bearing control group B animals at a dose of 12.5 mg/kg; type: functional; settings: Mus musculus
[15] = Antileukemic activity against Murine P388 lymphocytic leukemia, body weight difference of the test animals compared to control group B animals at a dose of 12.5 mg/kg; type: functional, Mus musculus; set-up: unit not given here; method in brief: as §1
[16] = Toxicity day survivors expressed as number of animals that survived to day five/ number of test animals under control group B at a dose of 25 mg/kg; 5 survived out of 6; type: functional, Mus musculus
[17] = Antileukemic activity against Murine P388 lymphocytic leukemia, body weight difference of the test animals compared to control group B animals at a dose of 50 mg/kg; type: functional, Mus musculus; set-up: unit not given here; method in brief: as §1
[18] = Toxicity day survivors expressed as number of animals that survived to day five/ number of test animals under control group B at a dose of 100 mg/kg; 1 survived out of 6; type: functional, Mus musculus
P388 [19] = assay: Log cell population relative to cell population at the beginning of treatment compared to control group Bat a dose of 50 mg/kg; type: functional, Mus musculus
[20] = Toxicity day survivors expressed as number of animals that survived to day five/ number of test animals under control group B at a dose of 12.5 mg/kg; […] out of 6; type: functional, Mus musculus
[21] = Percent increase in life span of test animals compared to untreated tumor-bearing control group B animals at a dose of 25 mg/kg; type: functional; settings: Mus musculus
P388 [22] = assay: Log cell population relative to cell population at the beginning of treatment compared to control group B at a dose of 25 mg/kg; type: functional, Mus musculus
[23] = Antileukemic activity against Murine P388 lymphocytic leukemia, body weight difference of the test animals compared to control group B animals at a dose of 25 mg/kg; type: functional, Mus musculus; set-up: unit not given here; method in brief: as §1
[24] = Antileukemic activity against Murine P388 lymphocytic leukemia, body weight difference of the test animals compared to control group B animals at a dose of 100 mg/kg; type: functional, Mus musculus; set-up: unit not given here; method in brief: as §1
[25] = Percent increase in life span of test animals compared to untreated tumor-bearing control group B animals at a dose of 50 mg/kg; type: functional; settings: Mus musculus
P388 [26] = assay: Log cell population relative to cell population at the beginning of treatment compared to control group B at a dose of 12.5 mg/kg; type: functional, Mus musculus
[27] = Toxicity day survivors expressed as number of animals that survived to day five/ number of test animals under control group B at a dose of 100 mg/kg; 6 survived out of 6; type: functional, Mus musculus
[28] = Antileukemic activity against Murine P388 lymphocytic leukemia and toxicity day survivors expressed as number of animals that survived to day five/ number of test animals under control group B at a dose of 6.5 mg/kg; 6 survived out of 6; type: functional, Mus musculus
[29] = Toxicity day survivors expressed as number of animals that survived to day five/ number of test animals under control group B at a dose of 50 mg/kg; 6 survived out of 6; type: functional, Mus musculus
[30] = Toxicity day survivors expressed as number of animals that survived to day five/ number of test animals under control group B at a dose of 25 mg/kg; 6 survived out of 6; type: functional, Mus musculus
[31] = Antileukemic activity against Murine P388 lymphocytic leukemia, body weight difference of the test animals compared to control group B animals at a dose of 6.25 mg/kg; type: functional, Mus musculus; method in brief: as §1
[32] = Percent increase in life span of test animals compared to untreated tumor-bearing control group B animals at a dose of 6.25 mg/kg; type: functional; settings: Mus musculus
P388 [33] = assay: Log cell population relative to cell population at the beginning of treatment compared to control group B at a dose of 6.25 mg/kg; type: functional, Mus musculus
[34] = Toxicity day survivors expressed as number of animals that survived to day five/ number of test animals under control group B at a dose of 12.5 mg/kg; type: functional, Mus musculus
[35] = Antileukemic activity against Murine P388 lymphocytic leukemia, body weight difference of the test animals compared to control group A animals at a dose of 100 mg/kg; type: functional, Mus musculus; set-up: unit not given here; method in brief: as §1
[36] = Toxicity day survivors expressed as number of animals that survived to day five/ number of test animals under control group A at a dose of 200 mg/kg; 6 survived out of 6; type: functional, Mus musculus
[37] = Toxicity day survivors expressed as number of animals that survived to day five/ number of test animals under control group A at a dose of 25 mg/kg; 6 survived out of 6; type: functional, Mus musculus
[38] = Antileukemic activity against Murine P388 lymphocytic leukemia, body weight difference of the test animals compared to control group A animals at a dose of 400 mg/kg; type: functional, Mus musculus; method in brief: as §1
[39] = Toxicity day survivors expressed as number of animals that survived to day five/ number of test animals under control group A at a dose of 400 mg/kg; 3 survived out of 6; type: functional, Mus musculus
[40] = Toxicity day survivors expressed as number of animals that survived to day five/ number of test animals under control group A at a dose of 100 mg/kg; 6 survived out of 6; type: functional, Mus musculus
[41] = Percent increase in life span of test animals compared to untreated tumor-bearing control group A animals at a dose of 200 mg/kg; type: functional; settings: Mus musculus
[42] = Antileukemic activity against Murine P388 lymphocytic leukemia, body weight difference of the test animals compared to control group A animals at a dose of 25 mg/kg; type: functional, Mus musculus; set-up: unit not given here; method in brief: as §1
[43] = Antileukemic activity against Murine P388 lymphocytic leukemia, body weight difference of the test animals compared to control group A animals at a dose of 50 mg/kg; type: functional, Mus musculus; set-up: unit not given here; method in brief: as §1
[44] = Toxicity day survivors expressed as number of animals that survived to day five/ number of test animals under control group A at a dose of 50 mg/kg; 6 survived out of 6; type: functional, Mus musculus
[45] = Antileukemic activity against Murine P388 lymphocytic leukemia, body weight difference of the test animals compared to control group A animals at a dose of 200 mg/kg; type: functional, Mus musculus; method in brief: as §1

CNC(=O)OCc1c(COC(=O)NC)c2n(c1C)CSC2
KE (P388 [1]): -0.03
BWD [2]: -2.2
ILS at 50 mg/kg [3]: 32%
TDS [4]: 6
BWD [5]: -1.9
ILS at 25 mg/kg [6]: 26%
TDS [7]: 6
BWD [8]: -1.7
TDS [9]: 6
BWD [10]: -1
KE (P388 [11]): 0
TDS [12]: 6

CC(C)NC(=O)OCc1cn2c(c1COC(=O)NC(C)C)CCC2
TDS [13]: 5
ILS at 12.5 mg/kg [14]: 20%
BWD [15]: -0.9
TDS [16]: 5
BWD [17]: -4.4
TDS [18]: 1
KE (P388 [19]): -0.69
TDS [20]: 5
ILS at 25 mg/kg [21]: 28%
KE (P388 [22]): -0.46
BWD [23]: -4.5
BWD [24]: -3.6
ILS at 50 mg/kg [25]: 26%
KE (P388 [26]): -1.23

CC(C)NC(=O)OCc1c(COC(=O)NC(C)C)c(-c2ccc(Cl)c(Cl)c2)n2c1CS(=O)(=O)C2
TDS [27]: 6
ILS at 12.5 mg/kg [14]: -13%
TDS [28]: 6
BWD [15]: 1.3
TDS [29]: 6
BWD [17]: -0.8
TDS [30]: 6
BWD [31]: -0.6
ILS at 6.25 mg/kg [32]: 1%
BWD [23]: 0.4
KE (P388 [33]): -1.47
BWD [24]: -2.3
ILS at 50 mg/kg [25]: -14%
TDS [34]: 6

CC(C)NC(=O)OCc1c(COC(=O)NC(C)C)c(-c2ccc(Cl)c(Cl)c2)n2c1C[S+]([O-])C2 (stereo unspecified)
BWD [35]: -2.9
TDS [36]: 6
TDS [37]: 6
BWD [38]: -3.4
TDS [39]: 3
TDS [40]: 6
ILS at 200 mg/kg [41]: -11%
BWD [42]: -0.9
BWD [43]: -1.9
TDS [44]: 6
BWD [45]: -3.1
